In article PMC6865048 (Clinical cancer research : an official journal of the …, 2018):
Where “and” joins values, the source holds several entries; their conditions need not be identical. Identical values can stand only once. Entries after “also recorded” stand apart in the source; their conditions may differ. Like-named read-outs stand apart in the source and are kept apart here.

What was measured:
[1] = format: in vivo, human
[2] = format: in vivo, human; conditions: single oral dose of 400 mg, at 2 to 24 h
Method in brief: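 Adult recurrent glioblastoma patients took a single oral dose before resection. Contrast-enhancing tumor was taken intraoperatively, rinsed in ice-cold PBS, blot-dried, snap-frozen and held at -80° C. EDTA blood was spun at 4°C, 1,500 × g, 10 min. Total drug in plasma and tumor was measured by validated LC/MS-MS, and fraction unbound by equilibrium dialysis. Unbound concentration = total × fraction unbound. Kp and Kp,uu = tumor/plasma total and unbound ratios.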

γH2AX = assay: IHC of double-strand DNA damage in resected tumor vs matched archival tissue; format: in vivo, human; conditions: 8 hours
Method in brief: (§1)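 A 0.5 cm³ re-resection tumor sample, snap-frozen at -80° C, was compared with FFPE tissue from the same patient's initial resection by IHC. Antibody conditions: γH2AX 1:100, 1 h at room temperature; PH3 1:100, overnight at 4°C; CC3 1:50, overnight at 4°C. Staining was quantified by semiquantitative image analysis. Mean fold change was tested against 1.000 by two-sided one-sample t test, or Wilcoxon signed-rank test if non-normal.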

phosphohistone-3 (PH3) = format: in vivo, human; conditions: for PH3 expression vs matched archival tissue: 8 hours
Method in brief: as §1

cleaved caspase-3 (CC3) = assay: IHC of programmed cell death in resected tumor vs matched archival tissue; format: in vivo, human; conditions: for CC3 apoptotic marker vs matched archival tissue: 8 hours
Method in brief: as §1

[3] = Safety assessment in the phase 0 trial; format: in vivo, human; conditions: single oral dose 100, 200 or 400 mg, 20 glioblastoma patients
Method in brief: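 Twenty adult glioblastoma patients took a single oral dose before tumor resection. Screening collected demographics and medical history. Baseline safety assessments were physical examination, vital signs, ECOG performance status, concomitant medication record, hematology, biochemistry and urinalysis.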

Wee1 = conditions: cell-based assays; ref https://ncats.nih.gov/files/AZD1775.pdf; cited from earlier work
[4] = covariate model, estimate (%RSE)
[5] = 8-hour posttreatment interval (discussion)

C=CCn1c(=O)c2cnc(Nc3ccc(N4CCN(C)CC4)cc3)nc2n1-c1cccc(C(C)(C)O)n1 [AZD1775]
CL/F, apparent oral clearance ([1]; base model, estimate (%RSE)): 160 (15) L/hour | IIV of Ka ([1]; base model, estimate (%RSE)): 100 (310) CV% | Ka ([1]; base model, estimate (%RSE)): 2.00 (114) h^−1 | B, covariate effect of glomerular filtration rate on CL/F ([1]; covariate model, CL/F = A + B × (GFR - 98), estimate (%RSE)): 1.7 (44) | IIV of Ka [1, 4]: 100 (300) CV% | Ka [1, 4]: 2.10 (111) h^−1 | V/F, apparent volume of distribution [1, 4]: 1,500 (17) L | CL/F, apparent oral clearance ([1]; covariate model, typical patient with GFR of 98 mL/minute, estimate (%RSE)): 160 L/hour and 160^a (14) L/hour | interindividual variability of CL/F explained by glomerular filtration rate ([1]; covariate on CL/F): 17% | Vd/F ([1]; human, plasma, oral): 1500 L | first-order absorption rate constant (Ka) ([1]; one-compartment model, single oral dose 100, 200, 400 mg, glioblastoma patients): 2.1 h⁻¹ | mean unbound AZD1775 tumor concentration [2]: 85 ng/g | double-stranded DNA damage measured by γH2AX vs matched archival tissue (γH2AX; 100- and 400-mg dose cohorts): less dramatic | double-stranded DNA damage measured by γH2AX vs matched archival tissue (γH2AX; 200-mg dose cohort): increased | cell-cycling (phosphohistone-3 (PH3); [5]): increased over threefold | PH3 expression change (phosphohistone-3 (PH3); 8-hour time interval, all dose cohorts together (n = 12), P = 0.0210): increased significantly | PH3 expression vs matched archival tissue (phosphohistone-3 (PH3); 200-mg dose cohort): Increased expression | PH3 expression vs matched archival tissue (phosphohistone-3 (PH3); 400-mg dose cohort): substantially increased | programmed cell death (cleaved caspase-3 (CC3); [5]): increased threefold | mean increase in CC3 expression (cleaved caspase-3 (CC3); 8-hour time interval, all dose cohorts together (n = 12), P = 0.0727): +112.2% | CC3 apoptotic marker vs matched archival tissue (cleaved caspase-3 (CC3); 200-mg dose cohort): increased most | CC3 apoptotic marker vs matched archival tissue (cleaved caspase-3 (CC3); 400-mg group): modest increase | tolerability / adverse effects [3]: No drug-related adverse events; also recorded: well-tolerated; no significant adverse effects were observed | in vitro IC50 for inhibition of Wee1 activity and induction of DNA damage as well as G2 checkpoint escape (Wee1): 0.04 µg/mL
